In assay [1] the test system is methylated H3K9 and H3K27 peptides. The assay can be described thus: Peptide microarray, chromodomain binding profile. Set-up: species or system human. The method in brief:
(§1)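 Array of 467 unmodified and modified peptides (desalted, mass-spectrometry checked) printed in triplicate spots on glass slides and probed with chromodomain proteins. Signal intensities converted to z scores per chromodomain using all its intensities: z = (x − mean)/SD. Hierarchical clustering grouped chromodomains into three categories and peptides into six clusters by binding preference.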

The next assay concerns the target H3K9me3. The following applies: read-out: Kd H3K9me3; reported Kd of CBX chromodomains; cited from earlier work.
A further assay deals with SUV91 chromodomain. The assay can be described thus: Peptide microarray binding, SUV91. Details: species or system human. The essentials:
as §1

Entries after “also recorded” stand apart in the source; their conditions may differ. Where no end group is shown, it is not given here.

As for “CBX2: CBX2 chromodomain, GST fusion, cloned sequence 9-66 (EQVFAAECILSKRLRKGKLEYLVKWRGWSSKHNSWEPEENILDPRLLLAFQKKEHEKE; also: GST fusion, end not given here; UniProt Q14781 9-66, looked up, fragment)”, in assay [1], the “binding profile toward methylated H3K9 / H3K27 peptides (in words)” value is “binding to both methylated H3K9 and H3K27 was confirmed; also recorded: higher H3K27 signal intensity compared with those of H3K9”.

In the case of “CBX4: CBX4 chromodomain, GST fusion, cloned sequence 8-65 (EHVFAVESIEKKRIRKGRVEYLVKWRGWSPKYNTWEPEENILDPRLLIAFQNRERQEQ; also: GST fusion, end not given here; UniProt O00257 8-65, looked up, fragment)”, the “binding profile toward methylated H3K9 / H3K27 peptides (in words)” value in assay [1] was “binding to both methylated H3K9 and H3K27 was confirmed”. As for “CBX6: CBX6 chromodomain, GST fusion, cloned sequence 8-65 (ERVFAAESIIKRRIRKGRIEYLVKWKGWAIKYSTWEPEENILDSRLIAAFEQKERERE; also: GST fusion, end not given here; UniProt O95503 8-65, looked up, fragment)”, the “binding profile toward methylated H3K9 / H3K27 peptides (in words)” value in assay [1] was “binding to both methylated H3K9 and H3K27 was confirmed; also recorded: showed signals with di- and trimethylated peptides at both sites”. With “CBX8: CBX8 chromodomain, GST fusion, cloned sequence 8-61 (ERVFAAEALLKRRIRKGRMEYLVKWKGWSQKYSTWEPEENILDARLLAAFEERE; also: GST fusion, end not given here; UniProt Q9HC52 8-61, looked up, fragment)”, the “binding profile toward methylated H3K9 / H3K27 peptides (in words)” value in assay [1] was “binding to both methylated H3K9 and H3K27 was confirmed; also recorded: showed signals with di- and trimethylated peptides at both sites”. The term Kd denotes the equilibrium constant for the complex coming apart. Consider “WT CBX1: WT CBX1 chromodomain, GST fusion, cloned sequence 20-73”, for which the “binding profile toward methylated H3K9 / H3K27 peptides (in words)” value in assay [1] is given as “bound predominantly to all three methylated H3K9 peptides”. In addition, the Kd at H3K9me3 is 5 µM. For “[Ahx]AATASCLIC[K_Me3]YAA [methylated SIRT1 sequence]”, the “binding to SUV91 chromodomain (in words)” value with SUV91 chromodomain was “showed binding”.

The values are drawn from article PMC6221542 (Science Advances, 2018).
